{"data": "Published values gathered from unrelated publications", "MAOB": "Amine oxidase [flavin-containing] B (MAOB, Homo sapiens, UniProt P27338)", "note": "Compare with care: the assays were run in different laboratories."}
{"SMILES": "Cc1cc(F)cc2c(CCC(=O)N[C@@H]3C(=O)NC[C@H]3O)c(-c3ccc(F)cc3)[nH]c12", "target": "Histamine H1 receptor (HRH1, Homo sapiens, UniProt P35367)", "test": "cell-free assay", "setting": "10 µM", "endpoint": "inhibition", "result": "17%"}
{"SMILES": "COc1ccc2oc(-c3ccc4nc(N)oc4c3)c/c(=N\\c3ccccc3NC(=O)CCN)c2c1", "target": "Tyrosine-protein kinase HCK (HCK, Homo sapiens, UniProt P08631)", "test": "binding", "setting": "1 µM", "endpoint": "remaining binding", "result": "108%"}
{"SMILES": "O=C(Nc1ccc(Cl)c(Br)c1)c1ccc2c(c1)C(=O)NC2=O", "target": "MAOB", "test": "enzyme activity, inhibitor", "setting": "1 µM", "endpoint": "inhibition", "result": "97.5%"}
{"SMILES": "CCCCC(=O)Nc1ccc(-c2ccc3ncn(CCC)c(=O)c3c2)cn1", "target": "Serine/threonine-protein kinase NLK (NLK, Homo sapiens, UniProt Q9UBE8)", "test": "binding, competition with immobilised ligand", "setting": "0.5 µM", "endpoint": "remaining binding", "result": "92%"}
{"SMILES": "NC/C(=C\\F)COc1cccc(Cn2c(=S)[nH]c(=O)c3[nH]cnc32)c1", "target": "Beta-1 adrenergic receptor (ADRB1, Homo sapiens, UniProt P08588)", "test": "ligand displacement, radioligand", "setting": "10 µM", "endpoint": "inhibition", "result": "< 50%"}
{"SMILES": "C[C@]1(O)CCCN(c2nc(Nc3ccc(S(=O)(=O)N[C@H]4CC[C@H](CN5CCN(c6ccc(C7CCC(=O)NC7=O)cc6F)CC5)CC4)cc3F)ncc2C(F)(F)F)C1 (stereo partly shown)", "target": "NUAK family SNF1-like kinase 2 (NUAK2, Homo sapiens, UniProt Q9H093)", "test": "binding, competition with immobilised ligand", "setting": "1 µM", "endpoint": "remaining binding", "result": "45%"}
{"SMILES": "C#Cc1cc(-c2cc(Nc3nc(N[C@@H](C)c4ccc(F)cn4)ncc3Cl)n[nH]2)ccc1C=O", "target": "Serine/threonine-protein kinase N1 (PKN1, Homo sapiens, UniProt Q16512)", "test": "enzyme activity, inhibitor", "setting": "0.2 µM", "endpoint": "inhibition", "result": "38.5%"}
{"SMILES": "O=C(Nc1ccccc1Br)c1ccc2c(c1)C(=O)NC2=O", "target": "MAOB", "test": "enzyme activity, inhibitor", "setting": "1 µM", "endpoint": "inhibition", "result": "< 5%"}
{"SMILES": "C1=C/COCc2cc(ccc2OCCN2CCCC2)Nc2nccc(n2)-c2cccc(c2)COC/1", "target": "Ribosomal protein S6 kinase alpha-6, N-terminal kinase domain (RPS6KA6, Homo sapiens, UniProt Q9UK32)", "test": "cell-free assay", "setting": "0.1 µM", "endpoint": "remaining signal", "result": "78%"}
{"SMILES": "COc1cccc(NC(=O)c2ccc3c(c2)C(=O)NC3=O)c1", "target": "MAOB", "test": "enzyme activity, inhibitor", "setting": "1 µM", "endpoint": "inhibition", "result": "< 5%"}
{"SMILES": "C[C@H](NC(=O)C(=O)Nc1ccccc1C(C)(C)C)C(=O)N[C@@H](CC(=O)O)C(=O)COc1c(F)c(F)cc(F)c1F", "target": "Caspase-1 (Casp1, Mus musculus, UniProt P29452)", "test": "enzyme activity, inhibitor", "endpoint": "kinact/KI", "result": "4.27e+06 M⁻¹ s⁻¹"}
{"SMILES": "C#CCN[C@@H]1CCc2ccccc21", "target": "MAOB", "test": "enzyme activity, inhibitor", "setting": "1 µM", "endpoint": "inhibition", "result": "87.2%"}
{"SMILES": "Nc1nc2c(ncn2[C@@H]2O[C@H](COP(=O)(O)O)[C@@H](O)[C@H]2O)c(=O)[nH]1", "target": "GUK1 (Homo sapiens, UniProt Q16774)", "test": "enzyme activity, substrate", "endpoint": "Km", "result": "14.9 µM"}
